Shown are actives, neighbours in structure and some others; about 1.6% of the full set was active somewhere.
Lipid droplet: modulators of hepatic lipid droplet formation | inhibition, % at 6.5 µM | actives 0.4% (n = 240,000) | AML12 mouse hepatocytes, oleate lipid droplets, BODIPY imaging;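 active = lipid droplet intensity inhibited by at least 50%, with more than 500 cells counted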
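System: AML12 hepatocytes (mouse). Probe or stimulus: oleic acid at 100 µM to induce lipid droplet formation. Times: overnight treatment with compound plus oleate. Detection: Image-based BODIPY and DAPI two-channel analysis. Evaluation: percent inhibition of filter-corrected integrated lipid droplet intensity per well.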
SR-BI DiI inh: inhibitors of mouse SR-BI mediated HDL lipid uptake; inhibition, % at 12.5 µM; Q61009; actives 0.96% (n = 320,000); ldlA[mSR-BI] CHO cells, DiI-HDL uptake fluorescence, 3 h;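 active = mean replicate inhibition of at least 70% and a set share of replicates each scoring 70 or more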
Target sequence (Q61009 whole entry, looked up): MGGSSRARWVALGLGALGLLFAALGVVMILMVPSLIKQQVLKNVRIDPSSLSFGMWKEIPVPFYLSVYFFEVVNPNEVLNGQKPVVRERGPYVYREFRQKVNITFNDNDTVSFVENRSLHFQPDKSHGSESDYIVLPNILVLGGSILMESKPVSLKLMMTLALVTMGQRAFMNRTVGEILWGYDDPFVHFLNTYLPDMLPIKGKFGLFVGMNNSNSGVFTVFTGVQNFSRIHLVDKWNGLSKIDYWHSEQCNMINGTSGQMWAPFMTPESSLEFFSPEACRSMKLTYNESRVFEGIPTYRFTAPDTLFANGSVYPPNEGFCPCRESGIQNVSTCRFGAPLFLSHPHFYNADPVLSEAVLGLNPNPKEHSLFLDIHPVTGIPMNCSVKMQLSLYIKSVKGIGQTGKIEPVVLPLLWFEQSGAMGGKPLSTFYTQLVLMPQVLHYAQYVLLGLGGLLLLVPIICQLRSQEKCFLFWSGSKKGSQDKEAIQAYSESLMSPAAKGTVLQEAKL
NOD2-RIPK2 inh: blocks binding of human NOD2 to RIPK2 | inhibition, % at 4.98 µM | CHO BLA complementation NOD2-RIPK2, CCF4 ratio | actives 0.38% (n = 360,000); in the data active = inhibition above about 21%
TLR9-MyD88 inh: TLR9-MyD88 interaction inhibition; CHO BLA complementation TLR9-MyD88, CCF4 FRET ratio; AID 504734; actives 0.21% (n = 340,000); inhibition, % at 4.98 µM;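 active = inhibition above the mean over all tested compounds plus 3 SD, cut at about 21% in these data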
TLR4-MyD88 BLA: blocks binding of human TLR4 to MyD88; O00206+Q99836; HeLa CL3-4 TLR4/MyD88 BLA complementation, FRET ratio; inhibition, % at 8.4 µM; actives 0.18% (n = 200,000); in the data active = inhibition above about 25%
SR-BI DiI-HDL act: activators of SR-BI mediated HDL lipid uptake | activation, % at 12.5 µM | actives 0.096% (n = 320,000) | CHO ldlA[mSR-BI] cells, DiI-HDL uptake fluorescence, 3 h; 100 = double the neutral-control signal;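 active = mean replicate activation of at least 60% and every replicate at or above 60%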
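System: LDL receptor-deficient CHO ldlA cells overexpressing murine SR-BI | Timing: 3 h uptake period with compound, 37 °C | Medium: HEPES-buffered (25 mM, pH 7.4) F12 plus 0.5% BSA | Dosing: Single-point compound dose | Signal: Bottom-read fluorescence, 550/595 nm | Read-out: Retained DiI signal reflecting DiI-HDL uptake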
TLR4-MyD88 conf: confirmation of human TLR4-MyD88 binding inhibitors; shares compounds with TLR4-MyD88 BLA; HeLa CL3-4 BLA complementation, CCF4 FRET ratio; inhibition, % at 8.4 µM; actives 50% (n = 350);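 active = mean inhibition across three repeat runs above about 25% carried over from the earlier screen, limit read from the data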
BLA inhibitor ct: inhibits beta-lactamase activity, counter-screen to TLR4-MyD88 binding inhibitors; AID 1237; HeLa BLA reporter, CCF4 FRET ratio; inhibition, % at 8.4 µM; actives 63% (n = 350); shares compounds with TLR4-MyD88 BLA;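 active = mean inhibition over three repeats above about 26% taken from the earlier screen, limit read from the data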;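 note: HeLa cells stably expressing beta-lactamase reporter as counterscreen for TLR4-MyD88 inhibitors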
Hep lipid conf: confirmation of inhibitors of hepatic lipid droplet formation; shares compounds with Lipid droplet; AML12 mouse hepatocytes, BODIPY lipid droplet imaging; droplets induced with 100 µM oleic acid; inhibition, % at 5.2 µM; actives 65% (n = 870);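 active = inhibition of lipid droplet metric at least 50%, with more than 300 cells in each of four replicates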
AML12 cytotox: counter-screen for cytotoxicity in AML12 mouse hepatocytes; z-score at 5 µM; actives 3% (n = 870); shares compounds with Lipid droplet; DAPI nuclear morphology cytotoxicity imaging; hits give high values; cells fed 100 µM oleate overnight; in the data active = z-score above about 6.3;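 note: compound exposure lasted overnight at 37 °C before fixation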
AML12 tox conf: AML12 hepatocyte cytotoxicity, confirmed; shares compounds with Lipid droplet; AML12 mouse hepatocyte viability, ATP luminescence; cells loaded with 100 µM oleic acid; cytotoxicity, % at 50 µM; 530 tested, under 10 active;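 active = cytotoxicity above 50% in each of four replicates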;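 note: compound exposure lasted overnight at 37 °C before the ATP read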
TLR9-MyD88 conf: TLR9-MyD88 interaction inhibition, confirmation. AID 540250. shares compounds with TLR9-MyD88 inh. CHO TLR9/MyD88 BLA complementation, CCF4 FRET ratio. actives 51% (n = 680). inhibition, % at 4.98 µM;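 active = mean inhibition across three repeats above about 21% taken from the earlier screen, limit read from the data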;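 note: blue over green emission ratio reports constitutive TLR9 MyD88 association via BLA complementation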
BLA counter-1: non-selective beta-lactamase inhibitors in TLR9-MyD88 counter-screen | shares compounds with TLR9-MyD88 inh | CHO-BLA cells, CCF4 FRET ratio, BLA reporter | inhibition, % at 4.98 µM | actives 7% (n = 680) | AID 540251;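 active = mean inhibition above a 50% cutoff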;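 note: counterscreen of TLR9-MyD88 hits on CMV-driven BLA in CHO-K1 cells; higher means less blue over green ratio so more BLA blockade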
TLR9 CHO cytotox: CHO cell toxicity counter-screen for TLR9-MyD88 inhibitors; TLR9-MyD88 CHO cells cytotoxicity, luminescence; shares compounds with TLR9-MyD88 inh; AID 588336; actives 39% (n = 680); inhibition, % at 4.98 µM; in the data active = inhibition above about 11%
NOD2 RIPK2 conf: NOD2-RIPK2 interaction inhibition confirmed; inhibition, % at 4.98 µM; AID 624370; actives 70% (n = 1,200); CHO cells, NOD2-RIPK2 BLA complementation, CCF4 FRET; shares compounds with NOD2-RIPK2 inh;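 active = mean inhibition across replicates above a set limit taken from the earlier primary screen, cut at about 21% in these data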
BLA counter-2: hits BLA reporter in NOD2-RIPK2 inhibitor counterscreen; inhibition, % at 4.98 µM; shares compounds with NOD2-RIPK2 inh; CHO BLA reporter, CCF4 FRET ratio; actives 57% (n = 1,200); AID 624371;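 active = mean inhibition above the low-control mean inhibition plus three low-control SD, cut at about 11% in these data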
Hits are given with their value.

For COc1cc(/C=N/NC(N)=O)ccc1OCC(=O)Nc1ccc(C)c(C)c1 the results were Lipid droplet inactive, SR-BI DiI inh inactive, NOD2-RIPK2 inh inactive, TLR9-MyD88 inh inactive, TLR4-MyD88 BLA inactive and SR-BI DiI-HDL act inactive.
CC(C)c1cc(C(=O)N2CCCC(CCC(=O)NCc3ccccc3F)C2)n(C)n1 (stereo unspecified) was read as Lipid droplet 51.3, SR-BI DiI inh inactive, NOD2-RIPK2 inh inactive, TLR9-MyD88 inh inactive, TLR4-MyD88 BLA inactive, SR-BI DiI-HDL act inactive, Hep lipid conf inactive and AML12 cytotox inactive.
CCCCN1C(=O)/C(=C/C=C2\N(C)c3ccccc3C2(C)C)SC1=S was read as TLR4-MyD88 BLA inactive.
`Cc1cc(NC(=O)CSc2n[nH]c(-c3ccc(Cl)cc3Cl)n2)no1` gave SR-BI DiI inh inactive, NOD2-RIPK2 inh inactive, TLR9-MyD88 inh inactive and SR-BI DiI-HDL act inactive.
`CCCCNc1c2c3c(cccc3n(C)c1=O)C(=O)c1ccccc1-2` gave Lipid droplet inactive, SR-BI DiI inh inactive, NOD2-RIPK2 inh 47, TLR9-MyD88 inh 36, TLR4-MyD88 BLA 41, SR-BI DiI-HDL act inactive, TLR4-MyD88 conf 26, BLA inhibitor ct 47, TLR9-MyD88 conf 26, BLA counter-1 inactive, TLR9 CHO cytotox inactive, NOD2 RIPK2 conf 52 and BLA counter-2 58.
`COc1ccc(-n2nc(C(=O)NCC(=O)Nc3cc(OC)ccc3OC)c3ccccc3c2=O)cc1` gave Lipid droplet inactive, NOD2-RIPK2 inh inactive and TLR9-MyD88 inh inactive.
Cn1c(=O)c(NCCc2ccccc2)c2c3c(cccc31)C(=O)c1ccccc1-2 was read as Lipid droplet inactive, SR-BI DiI inh inactive, NOD2-RIPK2 inh 38, TLR9-MyD88 inh 37, TLR4-MyD88 BLA 39, SR-BI DiI-HDL act inactive, TLR4-MyD88 conf 39, BLA inhibitor ct 64, TLR9-MyD88 conf 37, BLA counter-1 inactive, TLR9 CHO cytotox inactive, NOD2 RIPK2 conf 63 and BLA counter-2 71.
CCOC(=O)c1cnc(SC2CCc3ccccc3C2=O)nc1N (stereo unspecified) was read as SR-BI DiI inh inactive, NOD2-RIPK2 inh inactive, TLR9-MyD88 inh inactive, TLR4-MyD88 BLA inactive and SR-BI DiI-HDL act inactive.

Screens: PubChem BioAssay, several laboratories
